Published values from different studies.
Protocols differ between the studies behind these lines.
OPRD1: Delta-type opioid receptor (OPRD1, Homo sapiens, UniProt P41143)
HTR3A: 5-hydroxytryptamine receptor 3A (HTR3A, Homo sapiens, UniProt P46098)
CA2: Carbonic anhydrase 2 (CA2, Homo sapiens, UniProt P00918)
PLG trypsin-like site: Plasminogen, trypsin-like site (PLG, Homo sapiens, UniProt P00747)

Compound | target | assay | conditions | measurement | value
CCC[C@H](CNC)NC[C@@H](CCC)NCC1CCCCCC1 | OPRD1 | cell-free assay | – | IC50 | > 10 µM
CS(=O)(=O)c1cccc(OCCCC(=O)N[C@H]2C[C@@H]3C[C@@H]3C2=O)c1 (relative stereo) | Transcriptional activator protein LasR (lasR, Pseudomonas aeruginosa, UniProt P25084, Y93F) | reporter gene, agonist | – | EC50 | 0.5 µM
O=C(NCc1ccncc1)Nc1ccc(S(=O)(=O)N2CC3CCC(C2)O3)cc1 | Nicotinamide phosphoribosyltransferase (NAMPT, Homo sapiens, UniProt P43490) | ligand displacement, FP | – | Kd | 2 to 6 µM
O=C(CCCOc1cccc(Br)c1)N[C@H]1C[C@@H]2C[C@@H]2C1=O (relative stereo) | Transcriptional activator protein LasR (lasR, Pseudomonas aeruginosa, UniProt P25084, R61A) | reporter gene, agonist | – | EC50 | 0.13 µM
CCOC(=O)c1cncn1[C@@H](C)c1ccc(C2(C(F)(F)F)N=N2)cc1 | HTR3A | ion current, two-electrode voltage clamp | oocytes | IC50 | 9 µM
CCC(C)[C@@H](CNC)N1CCN(CCCC2CCCCC2)[C@H](C(C)C)C1 (some centres unmarked) | OPRD1 | cell-free assay | – | IC50 | > 10 µM
O=c1c(O)c(-c2ccc(O[C@@H]3O[C@H](CO)[C@@H](O)[C@H](O)[C@H]3O)c(O)c2)oc2cc(O)cc(O)c12 | CA2 | enzyme activity, inhibitor, absorbance | – | Ki | 0.0222 µM
CC(C)(C)[C@H](NC(=O)[C@H](CCCNC(=N)N)NC(=O)Cc1ccc(CN)cc1)C(=O)N[C@@H](CCONC(=N)N)C(=O)NCc1ccc(C(=N)N)cc1 | PLG trypsin-like site | enzyme activity, inhibitor | pH 8 | Ki | 3.3 µM
On1ccccc1=S | CA2 | enzyme activity, inhibitor, absorbance | – | Ki | 567 µM
Cc1ccnc(S)c1 | CA2 | enzyme activity, inhibitor, absorbance | pH 8 | Ki | 7000 µM
CC(C)(C)[C@H](NC(=O)[C@H](CCCNC(=N)N)NC(=O)Cc1ccc(CNC(=N)N)cc1)C(=O)N[C@@H](CCCNC(=N)N)C(=O)NCc1ccc(C(=N)N)cc1 | PLG trypsin-like site | enzyme activity, inhibitor | pH 8 | Ki | 3.5 µM
CCC(C)[C@@H](CNC)N1CCN(CCC2CC3CCC2C3)[C@H](C(C)C)C1 (some centres unmarked) | OPRD1 | cell-free assay | – | IC50 | > 10 µM
COc1cc(C(=O)N2CC[C@@H](O)[C@@H](N)C2)cc2nc(-c3cc4ccccc4n3CC3CC3)n(C)c12 | HTR3A | calcium signal, agonist | – | EC50 | 50.1 µM
CC(C)(C)[C@H](NC(=O)[C@H](CCONC(=N)N)NC(=O)Cc1ccc(CN)cc1)C(=O)N[C@@H](CCCCN)C(=O)NCc1ccc(C(=N)N)cc1 | PLG trypsin-like site | enzyme activity, inhibitor | pH 8 | Ki | 21 µM
CNC[C@H](Cc1ccc(O)cc1)NC[C@H](Cc1ccc(O)cc1)NCC1CCC(C)CC1 (some centres unmarked) | OPRD1 | cell-free assay | – | IC50 | > 10 µM
On1c(=S)ccc2ccccc21 | CA2 | enzyme activity, inhibitor, absorbance | pH 8 | Ki | 730 µM
Cc1cn([C@@H]2CC[C@H](OC(C(=O)O)C(=O)O)C2)c(=O)[nH]c1=O | Gag-Pol polyprotein, reverse transcriptase (gag-pol, Human immunodeficiency virus 1, UniProt P03366) | enzyme activity, inhibitor, radiometric | – | IC50 | 20 µM
